Measured values from ChEMBL document CHEMBL5653631, “A Potent and Selective ULK1 Inhibitor Suppresses Autophagy and Sensitizes Cancer Cells to Nutrient Stress” (iScience, 2018).

Experiments:
[1] = target: Ribosomal protein S6 kinase alpha-4 (Homo sapiens) (UniProt O75676); test: Inhibition of human recombinant MSK2 at 40 nM in presence of ATP by radiometric assay relative to control
[2] = target: T1, Serine/threonine-protein kinase Sgk3 (Homo sapiens) (UniProt Q96BR1); test: Inhibition of human recombinant SGK3 at 40 nM related to control ULK1
T1 sequence (whole entry): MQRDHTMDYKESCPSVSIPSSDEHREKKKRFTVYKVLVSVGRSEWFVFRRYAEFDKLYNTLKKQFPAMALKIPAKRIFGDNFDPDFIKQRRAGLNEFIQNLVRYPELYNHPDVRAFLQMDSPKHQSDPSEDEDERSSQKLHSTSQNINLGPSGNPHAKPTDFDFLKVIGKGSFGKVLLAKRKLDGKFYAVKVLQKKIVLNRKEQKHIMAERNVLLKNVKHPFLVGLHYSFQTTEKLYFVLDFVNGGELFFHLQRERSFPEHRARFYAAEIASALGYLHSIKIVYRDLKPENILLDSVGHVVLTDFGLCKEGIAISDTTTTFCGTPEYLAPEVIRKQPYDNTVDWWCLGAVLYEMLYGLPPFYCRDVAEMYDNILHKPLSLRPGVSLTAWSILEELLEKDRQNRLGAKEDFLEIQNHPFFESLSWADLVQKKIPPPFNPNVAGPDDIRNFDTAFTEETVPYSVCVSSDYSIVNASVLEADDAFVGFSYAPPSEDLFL

[3] = target: Serine/threonine-protein kinase MRCK alpha (Homo sapiens) (UniProt Q5VT25); test: Inhibition of human recombinant MRCKa at 40 nM in presence of ATP by radiometric assay relative to control
[4] = target: Maternal embryonic leucine zipper kinase (Homo sapiens) (UniProt Q14680); test: Inhibition of human recombinant MELK at 40 nM in presence of ATP by radiometric assay relative to control
Sequence of Maternal embryonic leucine zipper kinase (Homo sapiens) (Q14680 whole entry, looked up): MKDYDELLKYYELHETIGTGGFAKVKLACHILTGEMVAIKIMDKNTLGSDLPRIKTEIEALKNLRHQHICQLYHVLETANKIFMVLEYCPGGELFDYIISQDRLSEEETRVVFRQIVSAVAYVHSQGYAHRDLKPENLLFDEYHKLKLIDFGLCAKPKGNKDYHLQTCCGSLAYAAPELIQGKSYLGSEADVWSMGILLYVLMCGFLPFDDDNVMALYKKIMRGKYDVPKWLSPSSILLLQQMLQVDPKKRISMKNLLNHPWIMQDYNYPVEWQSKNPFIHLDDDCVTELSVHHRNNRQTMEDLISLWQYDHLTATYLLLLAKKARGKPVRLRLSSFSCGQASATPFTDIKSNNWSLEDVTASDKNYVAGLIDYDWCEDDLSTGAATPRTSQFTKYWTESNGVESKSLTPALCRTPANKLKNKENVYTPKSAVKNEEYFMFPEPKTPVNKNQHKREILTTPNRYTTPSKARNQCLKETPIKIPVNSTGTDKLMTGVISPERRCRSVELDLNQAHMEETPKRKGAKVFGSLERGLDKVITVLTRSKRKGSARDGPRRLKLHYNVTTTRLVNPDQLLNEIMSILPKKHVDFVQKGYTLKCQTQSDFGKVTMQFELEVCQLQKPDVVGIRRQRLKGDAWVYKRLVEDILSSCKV

[5] = target: Eukaryotic translation initiation factor 2-alpha kinase 1 (Homo sapiens) (UniProt Q9BQI3); test: Inhibition of human recombinant HRI at 15 nM related to control ULK1
Sequence of Eukaryotic translation initiation factor 2-alpha kinase 1 (Homo sapiens) (Q9BQI3 whole entry): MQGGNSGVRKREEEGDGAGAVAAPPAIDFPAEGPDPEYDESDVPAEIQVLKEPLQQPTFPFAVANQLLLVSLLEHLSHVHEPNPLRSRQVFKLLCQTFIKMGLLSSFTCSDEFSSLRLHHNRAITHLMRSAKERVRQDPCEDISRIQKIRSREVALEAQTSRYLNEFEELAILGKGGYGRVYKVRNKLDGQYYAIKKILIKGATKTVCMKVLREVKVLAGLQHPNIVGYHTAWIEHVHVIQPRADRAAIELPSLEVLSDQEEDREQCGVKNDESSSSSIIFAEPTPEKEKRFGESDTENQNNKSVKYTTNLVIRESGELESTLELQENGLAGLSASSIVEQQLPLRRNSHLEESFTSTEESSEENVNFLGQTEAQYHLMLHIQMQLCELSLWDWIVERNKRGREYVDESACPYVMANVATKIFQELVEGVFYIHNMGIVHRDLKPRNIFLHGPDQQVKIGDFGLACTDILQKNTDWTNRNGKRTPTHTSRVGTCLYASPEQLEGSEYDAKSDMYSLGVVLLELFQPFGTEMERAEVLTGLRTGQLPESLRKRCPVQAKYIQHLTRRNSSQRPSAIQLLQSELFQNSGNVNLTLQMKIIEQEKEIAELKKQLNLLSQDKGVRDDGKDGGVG

[6] = target: T2, Testis-specific serine/threonine-protein kinase 2 (Homo sapiens) (UniProt Q96PF2); test: Inhibition of human recombinant TSSK2 at 15 nM in presence of ATP by radiometric assay relative to control
T2 sequence (whole entry): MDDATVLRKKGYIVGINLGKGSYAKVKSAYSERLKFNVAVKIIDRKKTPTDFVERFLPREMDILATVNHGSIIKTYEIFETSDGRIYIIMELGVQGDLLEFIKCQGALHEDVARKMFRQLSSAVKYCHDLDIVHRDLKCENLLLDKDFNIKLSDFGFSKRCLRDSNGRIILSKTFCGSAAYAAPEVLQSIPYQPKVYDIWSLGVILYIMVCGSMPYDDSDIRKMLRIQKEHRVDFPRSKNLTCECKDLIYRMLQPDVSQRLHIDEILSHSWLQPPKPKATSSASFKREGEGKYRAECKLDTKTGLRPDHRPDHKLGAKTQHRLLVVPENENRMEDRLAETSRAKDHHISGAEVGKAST

[7] = target: Serine/threonine-protein kinase PAK 6 (Homo sapiens) (UniProt Q9NQU5); test: Inhibition of human recombinant PAK6 at 500 nM in presence of ATP by radiometric assay relative to control
Sequence of Serine/threonine-protein kinase PAK 6 (Homo sapiens) (Q9NQU5 whole entry, looked up): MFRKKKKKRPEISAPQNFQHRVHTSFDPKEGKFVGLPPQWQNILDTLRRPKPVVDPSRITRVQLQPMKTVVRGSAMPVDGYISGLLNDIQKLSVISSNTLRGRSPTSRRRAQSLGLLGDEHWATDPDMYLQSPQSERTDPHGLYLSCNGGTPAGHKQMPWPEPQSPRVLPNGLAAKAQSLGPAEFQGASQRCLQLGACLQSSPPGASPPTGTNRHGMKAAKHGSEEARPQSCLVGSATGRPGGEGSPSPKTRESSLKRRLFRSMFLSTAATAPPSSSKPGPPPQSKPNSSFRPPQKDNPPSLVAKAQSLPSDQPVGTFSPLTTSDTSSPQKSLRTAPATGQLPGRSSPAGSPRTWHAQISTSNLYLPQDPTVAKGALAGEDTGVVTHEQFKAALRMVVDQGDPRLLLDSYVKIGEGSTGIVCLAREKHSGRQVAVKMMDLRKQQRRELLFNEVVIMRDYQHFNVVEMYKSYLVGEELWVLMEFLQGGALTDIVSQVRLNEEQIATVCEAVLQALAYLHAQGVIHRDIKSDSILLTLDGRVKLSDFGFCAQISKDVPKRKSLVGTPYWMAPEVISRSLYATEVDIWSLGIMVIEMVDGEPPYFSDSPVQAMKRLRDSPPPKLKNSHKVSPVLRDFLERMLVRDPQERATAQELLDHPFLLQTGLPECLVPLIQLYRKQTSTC

[8] = target: Serine/threonine-protein kinase PLK1 (Homo sapiens) (UniProt P53350); test: Inhibition of human recombinant PLK1 at 500 nM related to control ULK1
Sequence of Serine/threonine-protein kinase PLK1 (Homo sapiens) (P53350 whole entry): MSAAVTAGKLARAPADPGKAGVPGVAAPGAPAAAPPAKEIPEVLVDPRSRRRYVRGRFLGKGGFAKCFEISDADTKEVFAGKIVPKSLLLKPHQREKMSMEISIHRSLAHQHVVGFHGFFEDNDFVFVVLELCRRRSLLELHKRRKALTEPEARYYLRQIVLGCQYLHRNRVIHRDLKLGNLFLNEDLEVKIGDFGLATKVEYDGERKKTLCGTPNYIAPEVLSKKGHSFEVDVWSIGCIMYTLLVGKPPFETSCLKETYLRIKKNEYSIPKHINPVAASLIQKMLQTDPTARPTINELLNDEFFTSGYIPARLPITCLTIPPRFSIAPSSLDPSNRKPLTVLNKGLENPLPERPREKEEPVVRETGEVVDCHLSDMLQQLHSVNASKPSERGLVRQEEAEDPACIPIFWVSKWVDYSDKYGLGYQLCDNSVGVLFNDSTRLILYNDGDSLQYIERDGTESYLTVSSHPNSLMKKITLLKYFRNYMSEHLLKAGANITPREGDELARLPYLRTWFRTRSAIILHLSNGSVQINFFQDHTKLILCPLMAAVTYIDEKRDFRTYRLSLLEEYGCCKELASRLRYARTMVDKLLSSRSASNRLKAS

[9] = target: Cyclin-dependent kinase 5 (Homo sapiens) (UniProt Q00535); test: Inhibition of human recombinant CDK5 at 500 nM in presence of ATP by radiometric assay relative to control
Sequence of Cyclin-dependent kinase 5 (Homo sapiens) (Q00535 whole entry, looked up): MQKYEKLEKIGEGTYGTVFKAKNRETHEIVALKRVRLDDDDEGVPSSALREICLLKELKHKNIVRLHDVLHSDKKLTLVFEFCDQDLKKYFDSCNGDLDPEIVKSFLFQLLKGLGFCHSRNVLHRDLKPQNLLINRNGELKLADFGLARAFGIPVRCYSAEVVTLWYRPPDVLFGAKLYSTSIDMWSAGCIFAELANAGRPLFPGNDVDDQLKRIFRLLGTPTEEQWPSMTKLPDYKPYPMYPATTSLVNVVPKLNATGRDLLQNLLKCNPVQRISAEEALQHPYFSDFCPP

[10] = target: 5'-AMP-activated protein kinase catalytic subunit alpha-2 (Homo sapiens) (UniProt P54646); test: Inhibition of human recombinant AMPKa2 at 500 nM related to control ULK1
Sequence of 5'-AMP-activated protein kinase catalytic subunit alpha-2 (Homo sapiens) (P54646 whole entry, looked up): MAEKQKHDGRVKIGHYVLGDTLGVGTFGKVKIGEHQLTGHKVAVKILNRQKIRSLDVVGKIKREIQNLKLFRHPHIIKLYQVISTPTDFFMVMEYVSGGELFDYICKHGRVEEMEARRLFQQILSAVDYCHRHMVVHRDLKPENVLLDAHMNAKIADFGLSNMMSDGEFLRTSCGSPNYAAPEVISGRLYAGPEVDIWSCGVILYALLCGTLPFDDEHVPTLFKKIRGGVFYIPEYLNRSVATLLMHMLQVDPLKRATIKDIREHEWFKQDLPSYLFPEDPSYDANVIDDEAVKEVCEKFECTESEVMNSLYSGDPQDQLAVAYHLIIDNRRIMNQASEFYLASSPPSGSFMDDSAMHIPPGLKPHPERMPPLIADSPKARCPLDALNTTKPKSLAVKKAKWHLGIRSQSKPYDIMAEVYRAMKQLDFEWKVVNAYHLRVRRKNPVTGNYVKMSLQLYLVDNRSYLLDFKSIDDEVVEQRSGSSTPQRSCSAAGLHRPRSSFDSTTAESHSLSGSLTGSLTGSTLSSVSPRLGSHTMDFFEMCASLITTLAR
Outline: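 Panel of 327 recombinant human kinases, each assayed in vitro by radiometric activity assay in duplicate at a single inhibitor concentration per compound, chosen with reference to its ULK1 inhibition. Activity remaining was expressed as percent of vehicle control, and percent inhibition was calculated as 100 minus percent activity remaining.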

[11] = target: T3, Serine/threonine-protein kinase TAO1 (Homo sapiens) (UniProt Q7L7X3); test: Inhibition of human recombinant TAO1 at 500 nM related to control ULK1
T3 sequence (whole entry): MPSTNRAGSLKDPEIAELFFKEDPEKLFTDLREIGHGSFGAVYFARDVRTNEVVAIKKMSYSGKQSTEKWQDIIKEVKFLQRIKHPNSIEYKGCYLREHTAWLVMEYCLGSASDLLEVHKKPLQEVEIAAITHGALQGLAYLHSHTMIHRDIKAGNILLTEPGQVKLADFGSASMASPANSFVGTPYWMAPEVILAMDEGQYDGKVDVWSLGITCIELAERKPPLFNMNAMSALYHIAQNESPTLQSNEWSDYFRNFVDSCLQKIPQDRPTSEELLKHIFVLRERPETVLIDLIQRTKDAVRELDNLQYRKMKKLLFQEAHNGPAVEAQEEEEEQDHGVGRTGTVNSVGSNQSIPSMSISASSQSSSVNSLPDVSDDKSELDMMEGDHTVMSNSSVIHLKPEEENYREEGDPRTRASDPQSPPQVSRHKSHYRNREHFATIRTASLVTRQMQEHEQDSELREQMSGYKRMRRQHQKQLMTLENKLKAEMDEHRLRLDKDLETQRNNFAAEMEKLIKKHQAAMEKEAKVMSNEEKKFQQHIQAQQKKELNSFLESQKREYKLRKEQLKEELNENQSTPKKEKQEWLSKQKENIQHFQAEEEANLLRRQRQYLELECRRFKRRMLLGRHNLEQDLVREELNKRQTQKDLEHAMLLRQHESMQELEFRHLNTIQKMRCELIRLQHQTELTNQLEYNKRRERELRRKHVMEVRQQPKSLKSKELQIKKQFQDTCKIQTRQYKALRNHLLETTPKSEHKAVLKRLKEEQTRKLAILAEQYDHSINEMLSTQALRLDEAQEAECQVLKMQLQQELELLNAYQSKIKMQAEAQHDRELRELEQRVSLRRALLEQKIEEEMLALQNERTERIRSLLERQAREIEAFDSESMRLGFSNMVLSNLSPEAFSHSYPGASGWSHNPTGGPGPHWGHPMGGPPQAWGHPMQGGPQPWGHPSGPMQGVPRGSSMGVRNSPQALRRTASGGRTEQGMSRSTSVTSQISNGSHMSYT

[12] = target: Serine/threonine-protein kinase PRP4 homolog (Homo sapiens) (UniProt Q13523); test: Inhibition of human recombinant PRP4 at 500 nM in presence of ATP by radiometric assay relative to control

Sequence of Ribosomal protein S6 kinase alpha-4 (Homo sapiens) (O75676 whole entry, looked up): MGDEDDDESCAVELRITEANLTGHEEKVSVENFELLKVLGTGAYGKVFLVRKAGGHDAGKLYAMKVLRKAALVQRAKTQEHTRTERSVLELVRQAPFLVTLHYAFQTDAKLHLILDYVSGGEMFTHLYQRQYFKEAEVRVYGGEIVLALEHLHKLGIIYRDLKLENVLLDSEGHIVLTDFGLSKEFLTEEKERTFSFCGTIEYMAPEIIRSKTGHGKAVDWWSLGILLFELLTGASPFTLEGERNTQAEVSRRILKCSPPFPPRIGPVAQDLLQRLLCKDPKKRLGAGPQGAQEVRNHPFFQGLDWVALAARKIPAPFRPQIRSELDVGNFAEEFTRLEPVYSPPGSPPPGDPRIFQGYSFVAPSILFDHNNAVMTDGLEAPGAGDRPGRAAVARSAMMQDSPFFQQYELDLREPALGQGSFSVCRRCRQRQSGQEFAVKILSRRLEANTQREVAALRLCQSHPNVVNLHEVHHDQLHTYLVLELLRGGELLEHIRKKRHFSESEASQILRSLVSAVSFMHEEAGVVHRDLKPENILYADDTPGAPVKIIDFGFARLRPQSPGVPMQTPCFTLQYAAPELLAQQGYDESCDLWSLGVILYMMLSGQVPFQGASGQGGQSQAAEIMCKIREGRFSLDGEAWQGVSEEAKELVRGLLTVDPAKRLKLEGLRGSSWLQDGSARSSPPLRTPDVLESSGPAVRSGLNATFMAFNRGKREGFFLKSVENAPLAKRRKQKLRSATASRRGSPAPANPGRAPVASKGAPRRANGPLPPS

O=C(N[C@@H](C1CC1)C(F)(F)F)c1cc(-c2cnn3cc(-c4ccc(F)cc4)cnc23)cs1
inhibition [1]: 0%
fold change (FC) [2]: 0
inhibition [3]: 2%
inhibition [4]: 20%

CC(C)[C@H](NC(=O)c1cc(-c2cnn3cc(-c4ccc(OCCN5CCCCC5)cc4)cnc23)cs1)C(F)(F)F
fold change (FC) [5]: 0
inhibition [6]: 1%

CNC(=O)c1ccccc1Oc1nc(Nc2cc(OC)c(OC)c(OC)c2)ncc1Br
inhibition [7]: 19%
fold change (FC) [8]: 0
inhibition [9]: 57%
fold change (FC) [10]: 0.77
fold change (FC) [11]: 0.08
inhibition [12]: 2%
